Laboratory results from ChEMBL document CHEMBL3243993, “Cardenolide analogues. 4. (20R)- and (20S)-Cardanolides: on the roles of the 20(22)-ene and 14beta-hydroxyl in genin activity” (J Med Chem, 1979).
pIC50: −log10 of the molar value.

Legend:
[1] = Inhibition of rat brain (Na+,K+)ATPase in presence of appropriate Mg2+ and Na+; conditions: read-out: I50
[2] = Inhibition of rat brain (Na+,K+)ATPase incubated for 10 mins followed by Kcl added in presence of appropriate Mg2+ and Na+; conditions: read-out: I50
Summary of the method: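 Steroids added in ethanol to the (Na+,K+)ATPase tubes, at most 20 μL ethanol per tube. After 10 min, KCl was added to start (Na+,K+)ATPase activity. Where a steroid was insoluble in the medium, no precise value could be obtained.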

[3] = Solubility of the compound in steroid medium; type: physicochemical
Summary of the method: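 Observed in the (Na⁺,K⁺)ATPase assay medium. Steroids were added in ethanol to the enzyme tubes, at no more than 20 μL ethanol per tube. After 10 min, KCl was added to start (Na⁺,K⁺)ATPase activity.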

Row | SMILES | pIC50 [1] | pIC50 [2] | solubility [3]
1 | C=C1C(=O)OC[C@@H]1[C@H]1CC[C@]2(O)[C@@H]3CC[C@@H]4C[C@@H](O)CC[C@]4(C)[C@H]3CC[C@]12C | 4.15 | 4.15 | –
2 | C=C1C(=O)OC[C@H]1[C@H]1CC[C@]2(O)[C@@H]3CC[C@@H]4C[C@@H](O)CC[C@]4(C)[C@H]3CC[C@]12C | 4.15 | 4.22 | –
3 | C=C1C(=O)OC[C@H]1[C@H]1CC=C2[C@@H]3CC[C@@H]4C[C@@H](O)CC[C@]4(C)[C@H]3CC[C@@]21C | 4.00 | 4.00 | Insoluble
4 | C[C@]12CC[C@H](O)C[C@H]1CC[C@@H]1[C@@H]2CC[C@]2(C)[C@@H]([C@H]3COC(=O)C3)CC[C@]12O | 4.85 | 4.92 | –
5 | C=C1C(=O)OC[C@@H]1[C@H]1CC=C2[C@@H]3CC[C@@H]4C[C@@H](O)CC[C@]4(C)[C@H]3CC[C@@]21C | 4.52 | 4.70 | –
6 | C[C@]12CC[C@H](O)C[C@H]1CC[C@@H]1[C@@H]2CC[C@]2(C)[C@@H](C3=CC(=O)OC3)CC[C@]12O [DIGITOXIGENIN] | 6.46 | 6.46 | –
7 | C[C@]12CC[C@H](O)C[C@H]1CC[C@@H]1[C@@H]2CC[C@]2(C)[C@@H]([C@@H]3COC(=O)C3)CC[C@]12O | 4.85 | 4.96 | –
